ChEMBL document CHEMBL4813976, “Rational drug design of benzothiazole-based derivatives as potent signal transducer and activator of transcription 3 (STAT3) signaling pathway inhibitors” (Eur J Med Chem, 2021)

Assays:
MDA-MB-468 = assay: Antiproliferative activity against human MDA-MB-468 cells overexpressing STAT3 assessed as inhibition of cell growth incubated for 72 hrs by MTT assay; assay type: functional, cell-based; details: MDA-MB-468, 72 h
In short: (§1)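 MTT proliferation assay; MDA-MB-468 grown in DMEM/F-12 and HEL in high-glucose DMEM, each with 10% FBS and penicillin/streptomycin, at 37 °C under 5% CO₂. IC50 given as mean ± SD of at least three independent experiments.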

HEL = assay: Antiproliferative activity against human HEL cells harboring JAK2 V617F mutant assessed as inhibition of cell growth incubated for 72 hrs by MTT assay; assay type: functional, cell-based; in short: as §1
[1] = biological target: T1, Signal transducer and activator of transcription 3 (Homo sapiens, UniProt P40763); assay: Inhibition of IL-6 induced STAT3 transcriptional activity in human HepG2 cells incubated for 1 hr followed by stimulation with IL-6 for 5.5 hrs by luciferase reporter gene assay; assay type: cell-based
T1 sequence (P40763 whole entry): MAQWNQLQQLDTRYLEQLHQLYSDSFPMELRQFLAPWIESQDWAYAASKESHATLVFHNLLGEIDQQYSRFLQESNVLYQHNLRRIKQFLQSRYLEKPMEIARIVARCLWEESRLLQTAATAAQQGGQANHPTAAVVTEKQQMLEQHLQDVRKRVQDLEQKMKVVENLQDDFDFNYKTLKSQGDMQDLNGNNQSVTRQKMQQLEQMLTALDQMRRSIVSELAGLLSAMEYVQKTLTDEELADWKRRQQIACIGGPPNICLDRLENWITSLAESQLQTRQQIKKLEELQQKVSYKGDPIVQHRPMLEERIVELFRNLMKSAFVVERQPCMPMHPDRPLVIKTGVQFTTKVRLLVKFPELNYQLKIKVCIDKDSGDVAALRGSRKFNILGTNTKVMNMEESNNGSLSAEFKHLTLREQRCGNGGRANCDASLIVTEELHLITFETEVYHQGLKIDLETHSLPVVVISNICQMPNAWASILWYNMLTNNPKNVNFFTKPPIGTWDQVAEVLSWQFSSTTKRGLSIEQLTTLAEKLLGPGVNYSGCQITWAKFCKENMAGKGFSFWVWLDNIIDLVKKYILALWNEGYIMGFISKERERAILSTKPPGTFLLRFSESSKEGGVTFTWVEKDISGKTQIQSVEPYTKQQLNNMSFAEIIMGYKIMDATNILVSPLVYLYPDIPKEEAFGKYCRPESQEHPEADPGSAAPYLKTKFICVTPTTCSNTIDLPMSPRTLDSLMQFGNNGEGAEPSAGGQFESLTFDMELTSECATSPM
In short: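 STAT3-dependent luciferase reporter assay in HepG2 cells with IL-6 stimulation; IC50 given as mean ± SD of at least three independent experiments.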

[2] = biological target: T1, Signal transducer and activator of transcription 3; assay: Displacement of 5'-FAM-GpYLPQTV-NH2 from His-tagged STAT3-SH2 domain (127 to 722 residues) (unknown origin) assessed as binding rate at 100 uM […] by fluorescence polarization assay; details: time 90.0 min
MCF7 = assay: Antiproliferative activity against human MCF7 cells expressing low levels of STAT3 assessed as inhibition of cell growth incubated for 72 hrs by MTT assay; assay type: functional, cell-based; details: MCF7, 72 h
In short: (§2)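 MTT proliferation assay on MCF-7 and MDA-MB-453 cells; IC50 given as mean ± SD of at least two independent experiments.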

[3] = biological target: T1, Signal transducer and activator of transcription 3; assay: Displacement of 5'-FAM-GpYLPQTV-NH2 from His-tagged STAT3-SH2 domain (127 to 722 residues) (unknown origin) assessed as binding rate at 50 uM […] by fluorescence polarization assay; details: time 90.0 min
[4] = biological target: T1, Signal transducer and activator of transcription 3; assay: Binding affinity to His-tagged STAT3-SH2 domain (127 to 722 residues) (unknown origin) by surface plasmon resonance analysis
In short: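 SPR on a Biacore T200 with STAT3 SH2 domain. Analytes were run as concentration series, and KD was taken as the equilibrium constant.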

[5] = biological target: T1, Signal transducer and activator of transcription 3; assay: Displacement of 5'-FAM-GpYLPQTV-NH2 from His-tagged STAT3-SH2 domain (127 to 722 residues) (unknown origin) assessed as binding rate at 20 uM […] by fluorescence polarization assay; details: time 90.0 min
MDA-MB-453 = assay: Antiproliferative activity against human MDA-MB-453 cells expressing low levels of STAT3 assessed as inhibition of cell growth incubated for 72 hrs by MTT assay; assay type: functional, cell-based; details: MDA-MB-453, 72 h; in short: as §2

Structure (SMILES) | IC50 (MDA-MB-468) | IC50 (HEL) | IC50 [1] | further results
COc1ccc([C@H](C)NC(=O)CSc2nc3ccc(NC(=O)c4ccc(OCCN5CCCC5)c(C)c4OC)cc3s2)cc1 | 3360 nM | 10400 nM | 1030 nM | 
CCCC(C)Oc1ccc(C(=O)Nc2ccc3nc(SCC(=O)N[C@@H](C)c4ccccc4)sc3c2)cc1C (stereo partly drawn) | 730 nM | > 10000 nM | 950 nM | 
CCC[C@@H](C)Oc1ccc(C(=O)Nc2ccc3nc(SCC(=O)N[C@@H](C)c4ccccc4)sc3c2)cc1C |  |  | 900 nM | 
COc1ccc([C@H](C)NC(=O)CSc2nc3ccc(NC(=O)c4ccc(OC)c(C)c4OC)cc3s2)cc1 | 2050 nM | 1340 nM | 120 nM | 
CCCC(C)Oc1ccc(C(=O)Nc2ccc3nc(SCC(=O)N[C@@H](C)c4ccccc4)sc3c2)cc1C#N (stereo partly drawn) |  |  | > 10000 nM | 
CCCC(C)Oc1ccc(C(=O)Nc2ccc3nc(SCC(=O)N[C@@H](C)c4ccccc4)sc3c2)c(C)c1C (stereo partly drawn) | 810 nM | 930 nM | 460 nM | 
CCCC(C)Oc1ccc(C(=O)Nc2ccc3nc(SCC(=O)N[C@@H](C)c4ccccc4O)sc3c2)c(OC)c1C (stereo partly drawn) | 590 nM | 970 nM | 170 nM | 
CCCC(C)Oc1ccc(C(=O)Nc2ccc3nc(SCC(=O)N[C@@H](C)c4ccccc4)sc3c2)cc1 (stereo partly drawn) | 2210 nM | > 10000 nM |  | IC50 ([1]; hepg2): 1600 nM
COc1ccc([C@H](C)NC(=O)CSc2nc3ccc(NC(=O)c4ccc(OCC(C)C)c(C)c4OC)cc3s2)cc1 | 2020 nM | 2050 nM | 200 nM | 
COc1ccc([C@H](C)NC(=O)CSc2nc3ccc(NC(=O)c4ccc(OCCN(C)C)c(C)c4OC)cc3s2)cc1 | 6570 nM | 4980 nM | 520 nM | 
CCCC(C)Oc1ccc(C(=O)Nc2ccc3nc(SCC(=O)N[C@@H](C)c4ccccc4)sc3c2)c(OC)c1 (stereo partly drawn) |  |  | 2200 nM | 
O=[N+]([O-])c1ccc2c(c1)S(=O)(=O)C=C2 |  | 1590 nM |  | Activity [2]: 95%; IC50 (MCF7): 1700 nM; Activity [3]: 71.1%; Kd [4]: 1530 nM; Activity [5]: 62.3%; IC50 (MDA-MB-453): 4400 nM
CCCC(C)Oc1ccc(C(=O)Nc2ccc3nc(SCC(=O)N[C@@H](C)c4ccccc4)sc3c2)c(F)c1F (stereo partly drawn) |  |  | > 10000 nM | 
CCCC(C)Oc1ccc(C(=O)Nc2ccc3nc(SCC(=O)N[C@@H](C)c4ccccc4)sc3c2)c(C)c1 (stereo partly drawn) |  |  | 2720 nM | 
N#CC[C@H](C1CCCC1)n1cc(-c2ncnc3[nH]ccc23)cn1 [RUXOLITINIB] | > 20000 nM | 1400 nM |  | 
COc1ccc([C@H](C)NC(=O)CNc2nc3ccc(NC(=O)c4ccc(OC)c(C)c4OC)cc3s2)cc1 |  |  | 1490 nM | 
CCCC(C)Oc1ccc(C(=O)Nc2ccc3nc(SCC(=O)N[C@@H](C)c4cccc(OC)c4)sc3c2)c(OC)c1C (stereo partly drawn) | 500 nM | 870 nM | 270 nM | 
NS(=O)(=O)c1cccc2c1C(=O)c1cccc(O)c1C2=O | 730 nM | 1460 nM | 98 nM | 

Structure (SMILES) | IC50 (MDA-MB-468) | IC50 (HEL) | IC50 [1] | further results
CCCC(C)Oc1ccc(C(=O)Nc2ccc3nc(SCC(=O)N[C@@H](C)c4ccccc4)sc3c2)c(Cl)c1 (stereo partly drawn) |  |  | 1340 nM | 
COc1ccc([C@H](C)NC(=O)CSc2nc3ccc(NC(=O)c4ccc(OC(C)C)c(C)c4OC)cc3s2)cc1 | 1810 nM | 1290 nM | 220 nM | 
COc1ccc([C@H](C)NC(=O)CSc2nc3ccc(NC(=O)c4ccc(OCCN5CCOCC5)c(C)c4OC)cc3s2)cc1 | 1770 nM | 3380 nM | 240 nM | 
Cc1cc(Nc2nc(N[C@@H](C)c3ncc(F)cn3)ncc2Cl)[nH]n1 [AZD-1480] | 5870 nM | 730 nM |  | 
CCC[C@H](C)Oc1ccc(C(=O)Nc2ccc3nc(SCC(=O)N[C@@H](C)c4ccccc4)sc3c2)cc1C |  |  | 1200 nM | 
COc1ccc([C@H](C)NC(=O)COc2nc3ccc(NC(=O)c4ccc(OC)c(C)c4OC)cc3s2)cc1 |  |  | 8860 nM | 
CCCC(C)Oc1ccc(C(=O)Nc2ccc3nc(SCC(=O)N[C@@H](C)c4cccc(O)c4)sc3c2)c(OC)c1C (stereo partly drawn) | 2240 nM | 620 nM | 150 nM | 
CCCc1cc(C(=O)Nc2ccc3nc(SCC(=O)N[C@@H](C)c4ccccc4)sc3c2)ccc1OC(C)CCC (stereo partly drawn) |  |  | > 10000 nM | 
CCCC(C)Oc1ccc(C(=O)Nc2ccc3nc(SCC(=O)N[C@@H](C)c4ccccc4)sc3c2)cc1C(F)(F)F (stereo partly drawn) |  |  | > 10000 nM | 
CCCC(C)Oc1ccc(C(=O)Nc2ccc3nc(SCC(=O)N[C@@H](C)c4ccccc4)sc3c2)cc1OC (stereo partly drawn) |  |  | 1420 nM | 
CCCC(C)Oc1ccc(C(=O)Nc2ccc3nc(SCC(=O)N[C@@H](C)c4ccccc4)sc3c2)cc1CC (stereo partly drawn) |  |  | > 10000 nM | 
CCCC(C)Oc1ccc(C(=O)Nc2ccc3nc(SCC(=O)N[C@@H](C)c4ccccc4)sc3c2)c(F)c1 (stereo partly drawn) |  |  | > 10000 nM | 
CCCC(C)Oc1ccc(C(=O)Nc2ccc3nc(SCC(=O)N[C@@H](C)c4ccccc4)sc3c2)cc1Cl (stereo partly drawn) |  |  | > 10000 nM | 
CCCC(C)Oc1ccc(C(=O)Nc2ccc3nc(SCC(=O)N[C@@H](C)c4ccccc4)sc3c2)cc1F (stereo partly drawn) |  |  | > 10000 nM | 
CCCC(C)Oc1ccc(C(=O)Nc2ccc3nc(SCC(=O)N[C@@H](C)c4ccccc4)sc3c2)cc1Br (stereo partly drawn) |  |  | 2150 nM | 
CCCC(C)Oc1ccc(C(=O)Nc2ccc3nc(SCC(=O)N[C@@H](C)c4ccc(O)cc4)sc3c2)c(OC)c1C (stereo partly drawn) | 700 nM | 680 nM | 200 nM | 
COCCOc1ccc(C(=O)Nc2ccc3nc(SCC(=O)N[C@@H](C)c4ccc(OC)cc4)sc3c2)c(OC)c1C | 1160 nM | 1440 nM | 260 nM | 
